From ChEMBL document CHEMBL4387704, “Design, synthesis and biological evaluation of novel isoindolinone derivatives as potent histone deacetylase inhibitors” (Eur J Med Chem, 2019)
pIC50: −log10 of the molar value. Active and inactive are the calls of the source. The rule behind the calls is not given here.

How the values were obtained:
Histone deacetylase 1 = Histone deacetylase 1 (Homo sapiens, UniProt Q13547); assay: Inhibition of HDAC1 (unknown origin) using Fluor de Lys substrate by fluorescence assay relative to control; conditions: read-out: IC50
Histone deacetylase 1, sequence (Q13547 whole entry): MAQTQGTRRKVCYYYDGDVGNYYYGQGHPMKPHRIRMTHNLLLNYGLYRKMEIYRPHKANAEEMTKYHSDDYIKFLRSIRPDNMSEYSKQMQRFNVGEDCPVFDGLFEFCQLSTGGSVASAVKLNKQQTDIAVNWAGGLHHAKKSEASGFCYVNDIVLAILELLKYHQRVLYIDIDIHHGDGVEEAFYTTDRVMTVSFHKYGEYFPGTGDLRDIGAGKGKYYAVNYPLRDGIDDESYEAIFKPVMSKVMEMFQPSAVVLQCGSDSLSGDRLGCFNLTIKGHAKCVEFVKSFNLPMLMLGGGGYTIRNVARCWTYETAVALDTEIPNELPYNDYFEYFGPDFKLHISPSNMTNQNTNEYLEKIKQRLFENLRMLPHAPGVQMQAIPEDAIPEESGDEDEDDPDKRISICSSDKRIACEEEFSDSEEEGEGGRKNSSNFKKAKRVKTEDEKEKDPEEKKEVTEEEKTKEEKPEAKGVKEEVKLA

[1] = target: Histone deacetylase 4 (Homo sapiens) (UniProt P56524); assay: Inhibition of HDAC4 (unknown origin) using Fluor de Lys substrate by fluorescence assay relative to control
Histone deacetylase 4 (Homo sapiens), sequence (P56524 whole entry, canonical isoform): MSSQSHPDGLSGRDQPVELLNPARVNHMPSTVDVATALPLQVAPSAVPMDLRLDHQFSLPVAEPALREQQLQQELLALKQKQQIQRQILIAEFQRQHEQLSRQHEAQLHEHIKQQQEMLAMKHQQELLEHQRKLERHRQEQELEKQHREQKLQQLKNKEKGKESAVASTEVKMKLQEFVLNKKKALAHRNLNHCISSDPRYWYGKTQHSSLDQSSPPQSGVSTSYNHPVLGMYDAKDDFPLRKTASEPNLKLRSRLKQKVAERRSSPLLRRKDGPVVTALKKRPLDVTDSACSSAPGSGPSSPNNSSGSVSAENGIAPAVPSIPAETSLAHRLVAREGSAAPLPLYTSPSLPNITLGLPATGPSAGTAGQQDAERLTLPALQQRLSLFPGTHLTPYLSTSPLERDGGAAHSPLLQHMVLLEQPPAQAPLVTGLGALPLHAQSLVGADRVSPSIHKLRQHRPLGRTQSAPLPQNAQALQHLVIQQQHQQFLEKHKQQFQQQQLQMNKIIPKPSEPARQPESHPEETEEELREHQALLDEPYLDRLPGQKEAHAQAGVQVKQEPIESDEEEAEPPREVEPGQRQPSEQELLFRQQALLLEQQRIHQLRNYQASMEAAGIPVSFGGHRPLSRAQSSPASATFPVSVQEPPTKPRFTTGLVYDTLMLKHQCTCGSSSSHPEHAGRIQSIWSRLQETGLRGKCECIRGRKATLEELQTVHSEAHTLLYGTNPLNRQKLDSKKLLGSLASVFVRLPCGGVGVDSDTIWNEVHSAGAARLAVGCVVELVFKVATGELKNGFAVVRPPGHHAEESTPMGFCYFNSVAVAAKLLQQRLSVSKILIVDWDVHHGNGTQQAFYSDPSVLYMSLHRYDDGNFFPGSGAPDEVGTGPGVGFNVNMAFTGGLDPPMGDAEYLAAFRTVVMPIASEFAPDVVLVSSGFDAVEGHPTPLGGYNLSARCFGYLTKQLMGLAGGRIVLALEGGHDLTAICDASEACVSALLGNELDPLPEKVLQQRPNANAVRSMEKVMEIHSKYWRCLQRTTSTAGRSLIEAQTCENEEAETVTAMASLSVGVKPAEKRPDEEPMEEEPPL
Summary of the method: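 Recombinant HDAC isoform assays run by a contract lab. Compounds in DMSO, 10-dose IC50 mode, 3-fold serial dilution from 50 μM. Duplicate runs; IC50 from curve fitting.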

K562 = assay: Potency index, ratio of IC50 of chidamide to IC50 of test compound against human K562 cells; assay type: functional
[2] = target: Class 1 histone deacetylase (Homo sapiens) (UniProt Q13547+O15379+Q92769+Q9BY41); assay: Inhibition of class I HDAC in human MCF7 cells assessed as increase in cellular histone H3 acetylation levels incubated for 24 hrs by Western blot; assay type: cell-based
Class 1 histone deacetylase (Homo sapiens), sequence (O15379 whole entry, looked up): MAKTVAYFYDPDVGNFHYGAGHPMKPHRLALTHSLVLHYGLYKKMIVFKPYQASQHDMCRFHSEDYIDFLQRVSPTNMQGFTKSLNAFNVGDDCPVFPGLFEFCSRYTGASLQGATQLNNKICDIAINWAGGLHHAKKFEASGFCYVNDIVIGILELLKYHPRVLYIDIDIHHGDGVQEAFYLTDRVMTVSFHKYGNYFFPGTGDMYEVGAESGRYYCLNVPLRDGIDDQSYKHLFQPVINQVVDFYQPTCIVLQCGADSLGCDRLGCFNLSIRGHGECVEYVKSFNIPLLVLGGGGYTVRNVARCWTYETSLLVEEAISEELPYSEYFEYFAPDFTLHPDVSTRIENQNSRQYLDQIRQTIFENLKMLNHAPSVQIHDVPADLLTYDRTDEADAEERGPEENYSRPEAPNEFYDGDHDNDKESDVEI
Class 1 histone deacetylase (Homo sapiens), sequence (Q13547 whole entry, looked up): as the sequence (Q13547 whole entry) above
Class 1 histone deacetylase (Homo sapiens), sequence (Q92769 whole entry, looked up): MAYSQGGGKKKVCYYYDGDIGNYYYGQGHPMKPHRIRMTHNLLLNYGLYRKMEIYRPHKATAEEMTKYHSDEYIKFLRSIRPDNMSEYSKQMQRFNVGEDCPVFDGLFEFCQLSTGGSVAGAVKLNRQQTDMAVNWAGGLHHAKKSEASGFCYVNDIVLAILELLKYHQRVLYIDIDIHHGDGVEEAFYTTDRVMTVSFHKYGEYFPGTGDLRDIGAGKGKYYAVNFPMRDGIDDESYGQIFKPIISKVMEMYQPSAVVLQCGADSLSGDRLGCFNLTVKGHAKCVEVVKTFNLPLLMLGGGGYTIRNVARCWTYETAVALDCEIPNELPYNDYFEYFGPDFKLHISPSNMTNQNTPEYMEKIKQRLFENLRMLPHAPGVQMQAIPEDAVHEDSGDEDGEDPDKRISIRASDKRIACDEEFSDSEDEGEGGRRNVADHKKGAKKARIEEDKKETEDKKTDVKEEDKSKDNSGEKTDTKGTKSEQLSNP
Class 1 histone deacetylase (Homo sapiens), sequence (Q9BY41 whole entry, looked up): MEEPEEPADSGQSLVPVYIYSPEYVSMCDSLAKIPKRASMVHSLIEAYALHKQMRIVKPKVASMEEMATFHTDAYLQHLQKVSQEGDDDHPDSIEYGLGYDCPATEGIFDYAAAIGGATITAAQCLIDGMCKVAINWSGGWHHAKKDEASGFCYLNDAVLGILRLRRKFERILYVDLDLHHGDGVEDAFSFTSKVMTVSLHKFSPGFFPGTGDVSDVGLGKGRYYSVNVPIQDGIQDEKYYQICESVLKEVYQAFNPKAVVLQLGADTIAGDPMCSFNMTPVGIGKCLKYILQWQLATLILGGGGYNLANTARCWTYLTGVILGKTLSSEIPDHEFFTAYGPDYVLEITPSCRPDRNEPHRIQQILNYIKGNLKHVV
Summary of the method: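 MCF-7 cells (1×10^6) seeded overnight, treated 24 h at 0.25, 2.5 or 25 μM. Lysed with protease inhibitor (EDTA-free); 30 µg total protein run on SDS-PAGE, blotted to nitrocellulose, probed for acetyl-H3, ECL detection.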

HL-60(TB) = assay: Growth inhibition of human HL-60(TB) cells assessed as cell growth inhibition at 10 uM incubated for 48 hrs by sulforhodamine B assay; assay type: functional; conditions: HL-60, 48 h, read-out: GI
SR = assay: Growth inhibition of human SR cells assessed as cell growth inhibition at 10 uM incubated for 48 hrs by sulforhodamine B assay; assay type: functional; conditions: read-out: GI
HOP-62 = assay: Growth inhibition of human HOP62 cells assessed as cell growth inhibition at 10 uM incubated for 48 hrs by sulforhodamine B assay; assay type: functional; conditions: HOP-62, 48 h, read-out: GI
NCI-H226 = assay: Growth inhibition of human NCI-H226 assessed as cell growth inhibition at 10 uM incubated for 48 hrs by sulforhodamine B assay; assay type: functional; conditions: NCI-H226, 48 h, read-out: GI
NCI-H23 = assay: Growth inhibition of human NCI-H23 cells assessed as cell growth inhibition at 10 uM incubated for 48 hrs by sulforhodamine B assay; assay type: functional; conditions: NCI-H23, 48 h, read-out: GI
COLO 205 = assay: Growth inhibition of human COLO205 cells assessed as cell growth inhibition at 10 uM incubated for 48 hrs by sulforhodamine B assay; assay type: functional; conditions: COLO 205, 48 h, read-out: GI
HCT-15 = assay: Growth inhibition of human HCT15 cells assessed as cell growth inhibition at 10 uM incubated for 48 hrs by sulforhodamine B assay; assay type: functional; conditions: HCT-15, 48 h, read-out: GI
KM12 = assay: Growth inhibition of human KM12 cells assessed as cell growth inhibition at 10 uM incubated for 48 hrs by sulforhodamine B assay; assay type: functional; conditions: KM12, 48 h, read-out: GI
DU-145 = assay: Growth inhibition of human DU145 cells assessed as cell growth inhibition at 10 uM incubated for 48 hrs by sulforhodamine B assay; assay type: functional; conditions: DU-145, 48 h, read-out: GI
TK-10 = assay: Growth inhibition of human TK10 cells assessed as cell growth inhibition at 10 uM incubated for 48 hrs by sulforhodamine B assay; assay type: functional; conditions: TK-10, 48 h, read-out: GI
SF-295 = assay: Growth inhibition of human SF295 cells assessed as cell growth inhibition at 10 uM incubated for 48 hrs by sulforhodamine B assay; assay type: functional; conditions: SF-295, 48 h, read-out: GI
SNB-75 = assay: Growth inhibition of human SNB75 cells assessed as cell growth inhibition at 10 uM incubated for 48 hrs by sulforhodamine B assay; assay type: functional; conditions: SNB-75, 48 h, read-out: GI
Malme-3M = assay: Growth inhibition of human MALME-3M cells assessed as cell growth inhibition at 10 uM incubated for 48 hrs by sulforhodamine B assay; assay type: functional; conditions: read-out: GI
M14 = assay: Growth inhibition of human M14 cells assessed as cell growth inhibition at 10 uM incubated for 48 hrs by sulforhodamine B assay; assay type: functional; conditions: M14, 48 h, read-out: GI
MDA-MB-435 = assay: Growth inhibition of human MDA-MB-435 cells assessed as cell growth inhibition at 10 uM incubated for 48 hrs by sulforhodamine B assay; assay type: functional; conditions: MDA-MB-435, 48 h, read-out: GI
UACC-62 = assay: Growth inhibition of human UACC62 cells assessed as cell growth inhibition at 10 uM incubated for 48 hrs by sulforhodamine B assay; assay type: functional; conditions: UACC-62, 48 h, read-out: GI
IGROV-1 = assay: Growth inhibition of human IGROV1 cells assessed as cell growth inhibition at 10 uM incubated for 48 hrs by sulforhodamine B assay; assay type: functional; conditions: IGROV-1, 48 h, read-out: GI
OVCAR-3 = assay: Growth inhibition of human OVCAR3 cells assessed as cell growth inhibition at 10 uM incubated for 48 hrs by sulforhodamine B assay; assay type: functional; conditions: OVCAR-3, 48 h, read-out: GI
OVCAR-5 = assay: Growth inhibition of human OVCAR5 cells assessed as cell growth inhibition at 10 uM incubated for 48 hrs by sulforhodamine B assay; assay type: functional; conditions: OVCAR-5, 48 h, read-out: GI
T47D = assay: Growth inhibition of human T47D cells assessed as cell growth inhibition at 10 uM incubated for 48 hrs by sulforhodamine B assay; assay type: functional; conditions: read-out: GI
MCF7 = assay: Growth inhibition of human MCF7 cells assessed as cell growth inhibition at 10 uM incubated for 48 hrs by sulforhodamine B assay; assay type: functional; conditions: MCF7, 48 h, read-out: GI
MDA-MB-231 = assay: Growth inhibition of human MDA-MB-231 cells assessed as cell growth inhibition at 10 uM incubated for 48 hrs by sulforhodamine B assay; assay type: functional; conditions: MDA-MB-231, 48 h, read-out: GI
[3] = Metabolic stability in rat liver microsomes assessed as half life at 1 uM preincubated for 10 mins followed by NADPH addition measured upto 60 mins by LC-MS/MS analysis; assay type: ADME, Microsome
Summary of the method: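 Liver microsomes from male SD rat, dog or human at 0.5 mg/mL in 100 mM potassium phosphate pH 7.4 with 1 μM compound. Prewarmed 37 °C 10 min, started with 1 mM NADPH. Stopped at 0, 5, 10, 20, 40, 60 min with cold methanol containing glibenclamide internal standard; supernatant by LC–MS/MS; T1/2 and CLint derived.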

[4] = Clearance in Sprague-Dawley rat at 1 mg/kg, iv by LC-MS/MS analysis; assay type: ADME, organism-based; conditions: in vivo
Summary of the method: (§1)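 Male SD rats, 199-214 g, three per route. Single iv dose of 1 mg/kg or oral dose of 10 mg/kg. About 200 μL blood drawn from the jugular vein into heparinized tubes at set times, then spun to plasma. 30 μL plasma precipitated with CH3CN containing verapamil and glibenclamide as internal standards. Plasma drug level measured by LC-MS/MS.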

[5] = AUC (0 to infinity) in Sprague-Dawley rat at 1 mg/kg, iv by LC-MS/MS analysis; assay type: ADME, organism-based; parameters: dose 1 mg/kg, route intravenous, time infinity; conditions: in vivo; summary of the method: as §1
[6] = AUC (0 to t) in Sprague-Dawley rat at 10 mg/kg, po by LC-MS/MS analysis; assay type: ADME, organism-based; conditions: in vivo

In the case of `Nc1cc(F)ccc1NC(=O)c1ccc(CNC(=O)/C=C2\NC(=O)c3ccccc32)cc1`, the pIC50 (Histone deacetylase 1) was 7.19, the inhibition [1] was “inactive” and the “Ratio IC50” value (K562) was 4. For the same molecule, the inhibition [2] was “Dose-dependent effect”, the inhibition of growth at 10 µM (HL-60(TB)) was 84% and the inhibition of growth at 10 µM (SR) was 57.6%. The inhibition of growth at 10 µM (HOP-62) was 29.9%, the inhibition of growth at 10 µM (NCI-H226) was 30.2% and the inhibition of growth at 10 µM (NCI-H23) was 26.5%. The inhibition of growth at 10 µM (COLO 205) was 27.8%, the inhibition of growth at 10 µM (HCT-15) was 0.12% and the inhibition of growth at 10 µM (KM12) was 26.9%. It also gave an inhibition of growth at 10 µM (DU-145) of 13%, an inhibition of growth at 10 µM (TK-10) of 72.3% and an inhibition of growth at 10 µM (SF-295) of 16.2%. It also gave an inhibition of growth at 10 µM (SNB-75) of 30.6%, an inhibition of growth at 10 µM (Malme-3M) of 52.6% and an inhibition of growth at 10 µM (M14) of 29.4%. The inhibition of growth at 10 µM (MDA-MB-435) was 28.8%, the inhibition of growth at 10 µM (UACC-62) was 57.8% and the inhibition of growth at 10 µM (IGROV-1) was 22.8%. The inhibition of growth at 10 µM (OVCAR-3) was 42%, the inhibition of growth at 10 µM (OVCAR-5) was 36.4% and the inhibition of growth at 10 µM (T47D) was 58.2%. It also gave an inhibition of growth at 10 µM (MCF7) of 35.5%, an inhibition of growth at 10 µM (MDA-MB-231) of 22.4% and a half-life at 1 µM [3] of 2.02 h. The clearance [4] was 21.3 mL/min/kg, the AUC(0-inf) [5] was 784 ng·h/mL and the AUC(0-t) [6] was 1710 ng·h/mL.
